Source: PubChem BioAssay
An excerpt weighted towards active compounds, which were near 4% of everything screened.
ABHD5 PLIN5 PPI: ABHD5-PLIN5 interaction inhibitors, primary screen, cell lysate, split luciferase complementation, luminescence. Perilipin-5 (Homo sapiens) + 1-acylglycerol-3-phosphate O-acyltransferase ABHD5 (Homo …. Split G. princeps luciferase complementation, 4 h. inhibition, % at 4 µM. 0.78% of 360,000 active. AID 602281, 2012;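 active = inhibition above the mean inhibition across every tested compound plus 3 SD, cut at about 22% in these data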
UPR CHOP act: activators of apoptotic CHOP UPR arm, primary screen, cell-based, CHO-CHOP luciferase reporter, luminescence, uHTS; UPR activation; percent of tunicamycin response over DMSO baseline; activation, % at 10 µM; 0.34% of 330,000 active;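 active = at 10 µM dose, activation of 40% or more, normalized to positive control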
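assay system = CHO CHOP reporter cells | amount = 500 CHO-CHOP cells per well | buffer or medium = F12 with 10% FBS | incubation = 16-18 h cell attachment, then 6 h compound exposure, 37 °C | detection = luminescence read with Steady-Glo | read-out = percent activation relative to tunicamycin control | controls = tunicamycin high control, DMSO low control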
Exocytosis inh: LAMP-1 surface exposure blockers, TALL-104 cells – cell-based, flow cytometry, MLPCN library, primary screen | TALL-104 LAMP-1 surface exposure; cells stimulated with thapsigargin and PMA | inhibition, % at 10 µM | 0.66% of 360,000 active;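 active = inhibition above about 55%, limit read from the data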
Mdm2 MdmX PPI: inhibitors of human Mdm2-MdmX association, primary screen, cell-based, luminescence, split luciferase, SaOS-2, uHTS; Protein Mdm4 (Homo sapiens) + E3 ubiquitin-protein ligase Mdm2 (Homo sapiens), …; SaOS-2 split-luciferase Mdm2/MdmX complementation; inhibition, % at 8 µM; 3% of 330,000 active;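 active = inhibition of at least 50% at 8 µM in the primary screen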
UPR XBP1 act: activators of adaptive XBP1 UPR arm, primary screen, cell-based, CHO-XBP1 luciferase reporter, luminescence, uHTS. IRE1-XBP1 UPR activation; percent of tunicamycin response, DMSO as zero. activation, % at 20 µM. 0.33% of 330,000 active;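 active = versus positive control, 20 µM dose yields 30% or more activation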
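Assay system: CHO-XBP1 luciferase reporter cells; Schedule: 6 h treatment, 37 °C; Detection: glow luminescence from Steady-Glo reagent; Benchmarks: high control tunicamycin 10 µg/mL final, low control DMSO vehicle only.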
XBP1 UPR conf: IRE1-XBP1 UPR arm activators, confirmation, cell-based, CHO-XBP1 luciferase reporter, luminescence, single concentration | 63% of 1,000 active | shares compounds with UPR XBP1 act | activation, % at 20 µM;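 active = reporter signal at least 30% of the positive control's activation in two or more of four replicate wells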
Mdm2-MdmX conf: Mdm2-MdmX complex disruptors, retested hits, confirmation, luminescence, single concentration | shares compounds with Mdm2 MdmX PPI | Mdm2-MdmX binding, luminescent assay | inhibition, % at 8 µM | 55% of 10,000 active; in the data active = inhibition above about 40%
Full FLuc ctr: full-length luciferase signal inhibition, confirmation, counter-screen for Mdm2/MdmX interaction inhibitor project, cell-based, single concentration, SaOS-2; shares compounds with Mdm2 MdmX PPI; SaOS-2 full-length luciferase counterscreen, luminescence; inhibition, % at 8 µM; 77% of 6,200 active; AID 504607, 2011;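 active = mean inhibition at 8 µM reaching about 37%, which flags the compound as non-specific, limit read from the data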;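 note: p53-null SaOS-2 cells with luciferase driven by a doxycycline-inducible promoter; compound on cells about two nights before reading with doxycycline added after day one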
Of the large screens only hits and unclear results are named; the others gave an inactive call (follow-up assays come after a bar, where shown).

COc1cc(CNCCO)cc(Cl)c1OCc1ccc(Cl)cc1Cl	Mdm2 MdmX PPI 51, UPR XBP1 act 63 | XBP1 UPR conf 134 | Mdm2-MdmX conf 49 | Full FLuc ctr 85
Cc1ccc(-c2cc(C(F)F)n3ncc(C(=O)N4CCc5ccccc54)c3n2)cc1	Mdm2 MdmX PPI 60.8, UPR XBP1 act 47.0 | XBP1 UPR conf 125.7 | Mdm2-MdmX conf 64.2 | Full FLuc ctr 56.7
COc1cc(-c2noc(C)c2/C=C/c2ccc(OC(C)=O)cc2)cc(OC)c1OC	Mdm2 MdmX PPI 84, UPR XBP1 act 32 | XBP1 UPR conf 32 | Mdm2-MdmX conf 90 | Full FLuc ctr 94
Cc1cccc(NC(=O)CSc2nc(C)c(CC(=O)c3ccc(Br)cc3)c(C)c2C#N)c1C	Mdm2 MdmX PPI 100.2, UPR XBP1 act 48.1 | XBP1 UPR conf 98.2 | Mdm2-MdmX conf inactive
N#CCCn1c(SCC(=O)NCc2ccco2)nc2ccccc21	none
CCOc1ccc(C(=O)Nc2ccc(NC(=O)c3ccco3)c(Cl)c2)cc1Cl	Mdm2 MdmX PPI 62, UPR XBP1 act 48 | XBP1 UPR conf 120 | Mdm2-MdmX conf 49 | Full FLuc ctr 94
c1ccc(-c2nccc(-c3ccc4c(c3)OCO4)n2)cc1	none
O=C1c2cccc3cc(Br)cc(c23)C(=O)N1Nc1ccc(Br)cc1	Mdm2 MdmX PPI 72.8, UPR XBP1 act 39.7 | XBP1 UPR conf 33.2 | Mdm2-MdmX conf 62.6 | Full FLuc ctr 74.4
O=C(N/N=C/c1cccc(F)c1)NC1CCCCC1	none
Cn1nc(C(F)(F)F)c(/C=N/OC(=O)c2ccccc2Cl)c1SCc1ccccc1Cl	Mdm2 MdmX PPI 54.8, UPR XBP1 act 89.4 | XBP1 UPR conf 97.8 | Mdm2-MdmX conf inactive
COc1ccc2cc3cc(C(=O)Nc4ccccc4N4CCN(C)CC4)oc3nc2c1	Mdm2 MdmX PPI 100.6, UPR XBP1 act 40.3 | XBP1 UPR conf inactive | Mdm2-MdmX conf inactive
O=Cc1cc2ccccc2nc1SCc1ccc(Cl)cc1	Mdm2 MdmX PPI 81, UPR XBP1 act 43 | XBP1 UPR conf 43 | Mdm2-MdmX conf 59 | Full FLuc ctr 84
CCN(C(=O)c1cccs1)c1nnc(-c2ccncc2)s1	none
COc1ccccc1-c1cc(-c2ccccc2)nc(SC(C(N)=O)c2ccccc2)c1C#N (stereo not given)	Mdm2 MdmX PPI 93, UPR XBP1 act 70 | XBP1 UPR conf 46 | Mdm2-MdmX conf 58 | Full FLuc ctr inactive
Cc1c(NC(=O)C2CCN(S(=O)(=O)c3cccs3)CC2)c(=O)n(-c2ccccc2)n1C	none
Cc1cc(N2CCN(C)CC2)ccc1NC(=O)c1c2c(nc3ccccc13)CCN(Cc1ccccc1)C2	Mdm2 MdmX PPI 100, UPR XBP1 act 42 | XBP1 UPR conf inactive | Mdm2-MdmX conf 100 | Full FLuc ctr 52
COc1ccc2[nH]c(=O)c(CN(CC3CCCO3)C(=S)Nc3ccccc3)cc2c1 (stereo not given)	none
C[C@H](CO)N1C[C@H](C)[C@@H](CN(C)C(=O)Nc2ccc(C(F)(F)F)cc2)Oc2c(NC(=O)Nc3ccc(C(F)(F)F)cc3)cccc2C1=O	Mdm2 MdmX PPI 84, UPR XBP1 act 37 | XBP1 UPR conf inactive | Mdm2-MdmX conf inactive
